miR122 inh: miR-122 inhibition in Huh7 cells; Huh7 miR-122 Renilla luciferase sensor, 48 h; neutral wells = 0, positive control = 100; activation (reporter increase), % at 12.5 µM; actives 0.3% (n = 340,000); AID 602342;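 active = mean replicate activation score at least 90 and every replicate individually at or above 90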;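 note: higher luciferase means less miR-122 activity so hits act as miR-122 inhibitors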
Keap1-Nrf2 PPI: Keap1-Nrf2 (human) interaction inhibition; Keap1 Kelch-Nrf2 peptide fluorescence polarization, 1536-well; inhibition, % at 9.4 µM; actives 0.15% (n = 340,000); AID 504523; in the data active = inhibition above about 12%;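 note: human Keap1 Kelch domain with fluorescein labeled Nrf2 9mer peptide probe; 0% = neutral control wells and 100% = peptide positive control; higher means more block of Keap1 binding to Nrf2 peptide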
Target sequence (Q14145 whole entry, looked up, the tested form may be a part): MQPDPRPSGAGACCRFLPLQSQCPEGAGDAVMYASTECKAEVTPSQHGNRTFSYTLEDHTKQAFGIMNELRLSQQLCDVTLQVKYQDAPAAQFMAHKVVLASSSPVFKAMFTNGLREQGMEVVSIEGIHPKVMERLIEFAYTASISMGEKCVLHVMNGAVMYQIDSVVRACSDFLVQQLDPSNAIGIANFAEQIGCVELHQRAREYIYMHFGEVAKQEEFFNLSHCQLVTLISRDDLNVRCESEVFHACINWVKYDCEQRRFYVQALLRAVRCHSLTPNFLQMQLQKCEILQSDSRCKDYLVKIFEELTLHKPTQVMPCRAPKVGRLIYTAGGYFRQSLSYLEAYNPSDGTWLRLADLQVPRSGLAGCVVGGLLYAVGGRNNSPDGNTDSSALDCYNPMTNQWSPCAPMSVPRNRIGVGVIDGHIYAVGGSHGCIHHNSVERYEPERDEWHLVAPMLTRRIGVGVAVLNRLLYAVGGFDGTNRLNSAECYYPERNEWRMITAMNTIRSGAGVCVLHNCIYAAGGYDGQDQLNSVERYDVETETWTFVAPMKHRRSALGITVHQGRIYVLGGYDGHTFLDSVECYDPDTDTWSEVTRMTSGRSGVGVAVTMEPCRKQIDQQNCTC
CAL PDZ FP-1: blocks peptide binding to the human CAL PDZ domain; actives 0.92% (n = 300,000); inhibition, % at 24.9 µM; AID 602252; purified CAL PDZ, TMR-peptide fluorescence polarization, 1 h; Q9HD26;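 active = mean inhibition of at least 30% with at least half of replicates also reaching 30%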;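 note: 0% = DMSO neutral control and 100% = excess unlabeled competitor peptide PRC23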
LANA DNA inh: inhibitors of KSHV LANA C-terminal domain DNA binding | MBP-C-LANA/FAM-LBS DNA binding, fluorescence polarization | inhibition, % at 9 µM | actives 0.078% (n = 340,000);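 active = highest replicate inhibition at or above 60% at 9 µM, even if other replicates fall short; inactive = all replicates below 60% inhibition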;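 note: 0% = neutral control wells and 100% = 4 µM acridine orange control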
CAL PDZ FP-2: blocks peptide binding to human CAL PDZ domain | inhibition, % at 20 µM | actives 0.02% (n = 330,000) | Q9HD26 | purified CAL PDZ, TMR-peptide fluorescence polarization, 1 h;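 active = highest replicate inhibition of at least 40%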;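 note: plate controls were DMSO neutral control wells for no effect and unlabeled competitor peptide control wells for full effect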
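Material: tagged CAL PDZ domain; buffer or medium: 25 mM sodium phosphate pH 7.4, 150 mM NaCl, TCEP, IgG, Thesit; compound dosing: single point, 20 µM; schedule: 1 h incubation at room temperature before polarization reading; measured by: FP readout, S and P plane fluorescence; read-out basis: percent inhibition from loss of millipolarization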
Starred values were filed as active, the others as inactive; x = no result given; + = active, no number; [ ] = dose if it differs, or a comment. Shown are actives, neighbours in structure and some others; about 1.1% of the full set was active somewhere.

SMILES	miR122 inh	Keap1-Nrf2 PPI	CAL PDZ FP-1	LANA DNA inh	CAL PDZ FP-2
CCC1=Nc2cc(C(=O)NCCN3CCOCC3)ccc2Sc2ccc(C)cc21	9	-2	-3	0	-2
COCC(=O)N(C)C[C@H]1Oc2cc(-c3ccc(C)cc3)ccc2S(=O)(=O)N([C@@H](C)CO)C[C@@H]1C	-18[16.7 µM]	x	x	x	x
COc1cccc(-c2ccc3n(c2=O)C[C@H]2[C@H](CO)[C@@H](C(=O)NC4CCC4)N(S(C)(=O)=O)[C@@H]32)c1	1[16.7 µM]	x	x	x	x
CCOC(=O)C1CCCCN1C(=O)c1cc2ccc(OC)cc2c2cc(OC)c(OC)cc12 (configuration not stated)	109*	-6	-2	-1	-1
C[C@H](CO)N1C[C@H](C)[C@H](CN(C)C(=O)Nc2ccccc2)Oc2ccc(NC(=O)Nc3ccccc3)cc2CC1=O	1[16.7 µM]	x	x	x	x
CCOc1ccc(S(=O)(=O)NCc2ccco2)c2ccccc12	122*	-7	-3	1	-1
Cc1cc(F)ccc1NC(=O)c1cc(S(=O)(=O)N2CCCC2)cn1C	-2	0	69*	0	0
Cc1cc(S(=O)(=O)NCc2ccco2)c(C)cc1Cl	67	-5	-2	-1	-1
COC(=O)c1ccc(C2=NOC(C)(c3sc(-c4ccccc4)nc3C)C2)cc1 (configuration not stated)	-1	-8	45*	-1	0
CC1C=NC(S(=O)(=O)N2CC[C@@H]3[C@H](CO)N(C)c4ccc(-c5ccc(F)cc5)cc4[C@@H]32)=N1 (some centres not stated)	0[16.7 µM]	x	x	x	x
Cc1cc(C(=O)Nc2cccc3c2O[C@@H](CN(C)CC2CCCCC2)[C@@H](C)CN([C@H](C)CO)C3=O)n(C)n1	97*[16.7 µM]	x	x	x	x
CCOC(=O)CN(C(=O)CSc1nnc(-c2cccc(OC)c2)o1)c1ccc(F)cc1	-16	1	32*	1	13
CCN(CC)S(=O)(=O)c1cc(NS(=O)(=O)c2c(Cl)cccc2Cl)ccc1C	x	-3	1	-1	-1
Cc1ccc(S(=O)(=O)N[C@H](C(=O)OCC(=O)NC(=O)C2CCCCC2)C(C)C)cc1	5	2	154*	-1	-1
CC1CCC(NC(=O)CCN2C(=O)C3CC=CCC3C2=O)CC1 (configuration not stated)	x	-2	67*	0	0
O=C(CN1C(=O)C2CC=CCC2C1=O)Nc1nc2ccccc2[nH]1 (configuration not stated)	-6	2	47*	0	x
Cc1ccc(S(=O)(=O)Nc2cc3c(cc2N2CCOCC2)n(C)c(=O)c(=O)n3C)cc1	3	-5	36*	0	0
Cc1cc(S(=O)(=O)NCCCn2ccnc2)c(C)cc1Cl	x	1	-13	0	-2
O=C(NC1CCC1)[C@H]1[C@H](CO)[C@H]2Cn3c(ccc(C4=CCCC4)c3=O)[C@@H]1N2CC1CC1	-6[16.7 µM]	x	x	x	x
CC(C)(C)c1nnc(NC(=O)Nc2ccc(Cl)cc2)s1	x	2	0	1	-1
Oc1ccc(Cl)cc1N=Nc1ccccc1	-5	-4	2	-1	0
O=C(Nc1ccccc1)c1cc([N+](=O)[O-])ccc1Cl	9	-5	-1	-1	0
COc1ccc(NS(=O)(=O)c2cc3c(cc2C)N(C)CCO3)cc1	95*	2	-2	0	0
C[C@@H]1CCCCO[C@H](CN(C)Cc2ccncc2)[C@@H](C)CN([C@@H](C)CO)C(=O)c2cc(NS(C)(=O)=O)ccc2O1	3[16.7 µM]	x	x	x	x
O=C(CSc1ccc(-c2cccc([N+](=O)[O-])c2)nn1)N1CCCCCC1	-7	-1	0	-1	1
SMILES	miR122 inh	Keap1-Nrf2 PPI	CAL PDZ FP-1	LANA DNA inh	CAL PDZ FP-2
CN(C)c1ccc(C(=O)OCC(=O)NC2CCCCCC2)cc1	1	1	32*	1	28
COC(=O)CN(C(=O)CSc1nnc(-c2cccc(OC)c2)o1)c1ccc(OC)cc1	-4	0	-3	1	0
CN1c2ccc(-c3ccc(F)cc3)cc2[C@H]2[C@H](CCN2S(=O)(=O)c2cccc(F)c2)[C@H]1CO	144*[16.7 µM]	x	x	x	x
CCc1cccc(NS(=O)(=O)c2ccc3c(c2)n(C)c(=O)n3C)c1	117*	0	-6	0	-1
COCCNC(=S)N(CCO)Cc1cc2cc3c(cc2[nH]c1=O)OCO3	x	-1	82*	1	x
Cc1ccc(S(=O)(=O)N(C)c2ccc(OC(=O)c3cccs3)cc2)cc1C	-8	0	49*	1	-1
CCOC(=O)c1c(NC(=O)c2cccs2)sc(CC)c1-c1cccs1	-8	1	31*	0	-2
Cc1cc([N+](=O)[O-])nn1CC(=O)Nc1cc(F)ccc1F	x	1	69*	5	-2
COc1ccc(S(=O)(=O)N(C)C[C@@H]2OCCCC[C@@H](C)Oc3ccc(NC(=O)Nc4ccc(C(F)(F)F)cc4)cc3C(=O)N([C@@H](C)CO)C[C@@H]2C)cc1	-3[16.7 µM]	x	x	x	x
O=C(O)Cc1ccc(N=Nc2c(O)c(C(=O)O)cc3ccccc23)cc1	-5	-2	-3	92*	-1
COc1cccc(C(=O)N2C[C@H]3[C@@H](c4ccccc42)[C@@H](CO)N3C(=O)c2ccc(F)cc2)c1	229*[16.7 µM]	x	x	x	x
CC(=O)N(C)C[C@H]1Oc2cc(-c3ccccc3C)ccc2S(=O)(=O)N([C@@H](C)CO)C[C@H]1C	-8[16.7 µM]	x	x	x	x
O=S(=O)(NCCc1ccncc1)c1ccc(Br)cc1	192*	0	-3	-1	-1
CCCCCCC(=O)N(O)C1CC(=O)N(c2ccc(C)cc2)C1=O (configuration not stated)	-1	-5	x	0	-2
CCN1CCN(c2nc(-c3ccccc3)c3ccccc3n2)CC1	0	-3	-5	2	-4
CCSc1nc2c(c(=O)[nH]1)C(c1ccc(C)cc1)C1=C(CCCC1=O)N2 (configuration not stated)	x	-5	-3	0	0
CC1=C(C(=O)OCC2CCCO2)C(c2ccncc2)C2=C(CC(C)(C)CC2=O)N1 (configuration not stated)	-2	-4	40*	0	x
CC(C)NC(=O)Nc1ccc2c(c1)C(=O)N([C@@H](C)CO)C[C@@H](C)[C@H](CN(C)S(=O)(=O)c1cn(C)cn1)OCCCC[C@@H](C)O2	6[16.7 µM]	x	x	x	x
Nc1nonc1-c1nc2ccccc2n1Cc1ccc(F)cc1Cl	2	0	+	0	-2
CN(C)c1ccc(NC(=O)CCN2C(=O)c3cccc([N+](=O)[O-])c3C2=O)cc1	2	1	-2	-3	-1
COc1ccc(Nc2nnc(C)c3ccccc23)cc1C(N)=O	1	0	-2	1	-2
S=c1nccc(-c2ccc(Cl)cc2)[nH]1	-7	x	x	x	x

Screening data deposited in PubChem BioAssay by Broad Institute.
